In brackets after ≈: the same amount, converted by molar mass. Activity calls are given as the source filed them. The calls are words filed in the database; no cut-off is given here. Square brackets hold non-standard residues; d marks the D form. Peptide text beside a SMILES is read from it. Aoc = NCCCCCCCC(=O)O
Assays:
Streptococcus mutans [1] = experiment: Antimicrobial activity against Streptococcus mutans UA159 after 16 to 20 hrs by broth microdilution assay; format: functional
In short: (§1)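 Broth microdilution. Twofold peptide dilutions were made in 50% BHI–50% sterile water for oral streptococci and in 1× Mueller-Hinton broth for the other bacteria. First round 500 to 0.97 µg/ml; a second round of 64 to 0.5 µg/ml was run in some cases, reporting its mode. Inoculum ~1 × 10^5 CFU/ml, 37°C for 16–20 h. Read A600; MIC taken as complete inhibition or ≥90% turbidity reduction versus peptide-free control.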

Streptococcus sanguinis = experiment: Antimicrobial activity against Streptococcus sanguinis NY101 after 16 to 20 hrs by broth microdilution assay; format: functional; in short: as §1
Streptococcus mitis = experiment: Antimicrobial activity against Streptococcus mitis ATCC 903 after 16 to 20 hrs by broth microdilution assay; format: functional; in short: as §1
[2] = Antimicrobial activity against Streptococcus gordonii Challis DL1 after 16 to 20 hrs by broth microdilution assay; format: functional, Streptococcus gordonii str. Challis; in short: as §1
Staphylococcus aureus = experiment: Antimicrobial activity against methicillin-resistant Staphylococcus aureus after 16 to 20 hrs by broth microdilution assay; format: functional
In short: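 MRSA grown aerobically in BHI at 37°C. Broth microdilution: 2-fold peptide dilutions in 1× Mueller-Hinton broth, first round 500 to 0.97 µg/ml; if activity below 62.5 µg/ml, sometimes a second round at 64 to 0.5 µg/ml, reporting the mode. Inoculum ~1 × 10^5 CFU/ml, 37°C for 16-20 h. A600 read. MIC = lowest concentration giving complete inhibition or ≥90% turbidity reduction versus peptide-free control.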

Pseudomonas aeruginosa = experiment: Antimicrobial activity against Pseudomonas aeruginosa PAK after 16 to 20 hrs by broth microdilution assay; format: functional; in short: as §1
Streptococcus mutans [3] = experiment: Antimicrobial activity against Streptococcus mutans UA159 assessed as inhibition of bacterial biofilm formation at 25 uM after 3 mins by fluorescence assay; format: functional
In short: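 S. mutans UA159 overnight culture was diluted 1:5,000 in TH with 1% sucrose and grown as biofilm for 24 h. Biofilms were exposed 3 min at room temperature to 25 µM fluorescein-labelled peptide in HEPES/NaHCO3/NaCl/MgCl2 buffer with 0.1% CTAB, pH 7.4, then washed twice. Green fluorescence images were taken and biofilm-associated green pixels quantified as binding intensity units.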

Enterococcus faecalis = experiment: Antimicrobial activity against Enterococcus faecalis after 16 to 20 hrs by broth microdilution assay; format: functional; in short: as §1
Escherichia coli = experiment: Antimicrobial activity against Escherichia coli W3110 after 16 to 20 hrs by broth microdilution assay; format: functional; in short: as §1

Compound | MIC (Streptococcus mutans [1]) [µg/mL] | MIC (Streptococcus sanguinis) [µg/mL] | MIC (Streptococcus mitis) [µg/mL] | MIC [2] [µg/mL] | MIC (Staphylococcus aureus) [µg/mL] | MIC (Pseudomonas aeruginosa) [µg/mL] | inhibition (Streptococcus mutans [3]) | MIC (Enterococcus faecalis) [µg/mL] | MIC (Escherichia coli) [µg/mL]
CC[C@H](C)[C@H](NC(=O)[C@H](Cc1ccccc1)NC(=O)[C@H](Cc1cnc[nH]1)NC(=O)[C@H](CCCCN)NC(=O)[C@@H](NC(=O)[C@@H](N)Cc1ccccc1)[C@@H](C)CC)C(=O)N[C@@H](Cc1cnc[nH]1)C(=O)N[C@@H](CCCNC(=N)N)C(=O)N[C@@H](Cc1ccccc1)C(=O)NCCCCCCCC(=O)N[C@@H](CC(C)C)C(=O)N[C@@H](CCC(N)=O)C(=O)N[C@@H](CC(C)C)C(=O)N[C@@H](CC(C)C)C(=O)N[C@@H](CCCCN)C(=O)N[C@@H](CCC(N)=O)C(=O)N[C@@H](CC(C)C)C(=O)N[C@@H](CC(C)C)C(=O)N[C@@H](CCCCN)C(=O)N[C@@H](CC(C)C)C(=O)N[C@@H](CC(C)C)C(=O)N[C@@H](CCCCN)C(=O)N[C@@H](CCC(N)=O)C(=O)N[C@@H](Cc1ccccc1)C(N)=O (H-FIKHFIHRF[Aoc]LQLLKQLLKLLKQF-NH2) | 16 (≈ 5.17 µM) | 32 (≈ 10.3 µM) | 62.5 (≈ 20.2 µM) | 32 (≈ 10.3 µM) | 62.5 (≈ 20.2 µM) | 62.5 (≈ 20.2 µM) | – | – | –
CC[C@H](C)[C@H](NC(=O)[C@H](Cc1ccccc1)NC(=O)[C@H](Cc1cnc[nH]1)NC(=O)[C@H](CCCCN)NC(=O)[C@@H](NC(=O)[C@@H](N)Cc1ccccc1)[C@@H](C)CC)C(=O)N[C@@H](Cc1cnc[nH]1)C(=O)N[C@@H](CCCNC(=N)N)C(=O)N[C@@H](Cc1ccccc1)C(=O)NCCCCCCCC(=O)N[C@@H](CCCNC(=N)N)C(=O)N[C@@H](Cc1c[nH]c2ccccc12)C(=O)N[C@@H](CCCNC(=N)N)C(=O)N[C@@H](CCCNC(=N)N)C(=O)N[C@@H](CC(C)C)C(=O)N[C@@H](CC(C)C)C(=O)N[C@@H](CCCCN)C(=O)N[C@@H](CCCCN)C(=O)N[C@@H](CC(C)C)C(=O)N[C@@H](Cc1cnc[nH]1)C(=O)N[C@@H](Cc1cnc[nH]1)C(=O)N[C@@H](CC(C)C)C(=O)N[C@@H](CC(C)C)C(=O)N[C@@H](Cc1cnc[nH]1)C(N)=O (H-FIKHFIHRF[Aoc]RWRRLLKKLHHLLH-NH2) | 16 (≈ 4.89 µM) | 32 (≈ 9.78 µM) | 32 (≈ 9.78 µM) | 32 (≈ 9.78 µM) | 62.5 (≈ 19.1 µM) | 62.5 (≈ 19.1 µM) | Active | – | –
CC[C@H](C)[C@H](NC(=O)[C@H](Cc1ccccc1)NC(=O)CCCCCCCNC(=O)[C@H](Cc1ccccc1)NC(=O)[C@H](CCC(N)=O)NC(=O)[C@H](CCCCN)NC(=O)[C@H](CC(C)C)NC(=O)[C@H](CC(C)C)NC(=O)[C@H](CCCCN)NC(=O)[C@H](CC(C)C)NC(=O)[C@H](CC(C)C)NC(=O)[C@H](CCC(N)=O)NC(=O)[C@H](CCCCN)NC(=O)[C@H](CC(C)C)NC(=O)[C@H](CC(C)C)NC(=O)[C@H](CCC(N)=O)NC(=O)[C@@H](N)CC(C)C)C(=O)N[C@@H](CCCCN)C(=O)N[C@@H](Cc1cnc[nH]1)C(=O)N[C@@H](Cc1ccccc1)C(=O)N[C@H](C(=O)N[C@@H](Cc1cnc[nH]1)C(=O)N[C@@H](CCCNC(=N)N)C(=O)N[C@@H](Cc1ccccc1)C(N)=O)[C@@H](C)CC (H-LQLLKQLLKLLKQF[Aoc]FIKHFIHRF-NH2) | 8 (≈ 2.59 µM) | 32 (≈ 10.3 µM) | 32 (≈ 10.3 µM) | 16 (≈ 5.17 µM) | 62.5 (≈ 20.2 µM) | 32 (≈ 10.3 µM) | – | – | –
CC[C@H](C)[C@H](NC(=O)[C@H](Cc1ccccc1)NC(=O)CCCCCCCNC(=O)[C@H](Cc1cnc[nH]1)NC(=O)[C@H](CC(C)C)NC(=O)[C@H](CC(C)C)NC(=O)[C@H](Cc1cnc[nH]1)NC(=O)[C@H](Cc1cnc[nH]1)NC(=O)[C@H](CC(C)C)NC(=O)[C@H](CCCCN)NC(=O)[C@H](CCCCN)NC(=O)[C@H](CC(C)C)NC(=O)[C@H](CC(C)C)NC(=O)[C@H](CCCNC(=N)N)NC(=O)[C@H](CCCNC(=N)N)NC(=O)[C@H](Cc1c[nH]c2ccccc12)NC(=O)[C@@H](N)CCCNC(=N)N)C(=O)N[C@@H](CCCCN)C(=O)N[C@@H](Cc1cnc[nH]1)C(=O)N[C@@H](Cc1ccccc1)C(=O)N[C@H](C(=O)N[C@@H](Cc1cnc[nH]1)C(=O)N[C@@H](CCCNC(=N)N)C(=O)N[C@@H](Cc1ccccc1)C(N)=O)[C@@H](C)CC (H-RWRRLLKKLHHLLH[Aoc]FIKHFIHRF-NH2) | 8 (≈ 2.44 µM) | 16 (≈ 4.89 µM) | 32 (≈ 9.78 µM) | 16 (≈ 4.89 µM) | 62.5 (≈ 19.1 µM) | 32 (≈ 9.78 µM) | – | – | –
CC[C@H](C)[C@H](NC(=O)[C@H](Cc1ccccc1)NC(=O)CCCCCCCNC(=O)[C@H](Cc1ccccc1)NC(=O)[C@H](Cc1c[nH]c2ccccc12)NC(=O)[C@H](CCCNC(=N)N)NC(=O)[C@H](Cc1c[nH]c2ccccc12)NC(=O)[C@H](CCCNC(=N)N)NC(=O)[C@H](Cc1c[nH]c2ccccc12)NC(=O)[C@@H](N)CCCNC(=N)N)C(=O)N[C@@H](CCCCN)C(=O)N[C@@H](Cc1cnc[nH]1)C(=O)N[C@@H](Cc1ccccc1)C(=O)N[C@H](C(=O)N[C@@H](Cc1cnc[nH]1)C(=O)N[C@@H](CCCNC(=N)N)C(=O)N[C@@H](Cc1ccccc1)C(N)=O)[C@@H](C)CC (H-RWRWRWF[Aoc]FIKHFIHRF-NH2) | 32 (≈ 12.5 µM) | 32 (≈ 12.5 µM) | 32 (≈ 12.5 µM) | 62.5 (≈ 24.4 µM) | 62.5 (≈ 24.4 µM) | 125 (≈ 48.8 µM) | – | – | –
H-FHFHLHF-NH2 | 8 | 16 | – | – | 32 | 16 | Active | 16 | 8
H-FIKHFIHRFGGGIKQLLHFFQRF-NH2 | 8 | 32 | 16 | 32 | 62.5 | 125 | – | – | –
H-FIKHFIHRFSATLQLLKQLLKLLKQF-NH2 | 16 | 16 | 32 | 8 | 62.5 | 32 | – | – | –
H-FIKHFIHRFSATRWRRLLKKLHHLLH-NH2 | 16 | 32 | 32 | 32 | 16 | 32 | Active | – | –
H-FIKHFIHRFSGGLQLLKQLLKLLKQF-NH2 | 16 | 32 | 62.5 | 8 | 32 | 32 | – | – | –
H-FIKHFIHRFSGGRWRRLLKKLHHLLH-NH2 | 16 | 16 | 62.5 | 32 | 32 | 32 | – | – | –
H-FIKHFIHRFSGGRWRWRWF-NH2 | 8 | 32 | 32 | 32 | 32 | 62.5 | – | – | –
H-FKKFWKWFRRFGGGFIKHFIHRF-NH2 | 8 | 32 | 62.5 | 125 | 32 | 125 | – | – | –
H-IKQLLHFFQRF-NH2 | 24 | 62.5 | 62.5 | 32 | 62.5 | 62.5 | – | – | –
H-IKQLLHFFQRFGGGFIKHFIHRF-NH2 | 8 | 32 | 16 | 32 | 62.5 | 125 | – | – | –
H-LQLLKQLLKLLKQF-NH2 | 8 | 8 | 16 | 8 | 16 | 8 | – | – | –
H-LQLLKQLLKLLKQFSATFIKHFIHRF-NH2 | 8 | 16 | 32 | 16 | 32 | 32 | – | – | –
H-LQLLKQLLKLLKQFSGGFIKHFIHRF-NH2 | 8 | 16 | 32 | 16 | 32 | 32 | – | – | –
H-RWRRLLKKLHHLLH-NH2 | 8 | 16 | 32 | 16 | 16 | 8 | – | – | –
H-RWRRLLKKLHHLLHSATFIKHFIHRF-NH2 | 8 | 16 | 16 | 16 | 32 | 32 | Active | – | –
H-RWRRLLKKLHHLLHSGGFIKHFIHRF-NH2 | 8 | 32 | 32 | 16 | 32 | 32 | – | – | –
H-RWRWRWFGGGFIKHFIHRF-NH2 | 8 | 32 | 32 | 32 | 32 | 62.5 | – | – | –
H-RWRWRWFSATFIKHFIHRF-NH2 | 8 | 32 | 16 | 62.5 | 62.5 | 62.5 | – | – | –
H-RWRWRWFSGGFIKHFIHRF-NH2 | 8 | 32 | 32 | 32 | 32 | 62.5 | – | – | –
